Data taken from ChEMBL document CHEMBL1123999, “Synthesis and antiviral activity of certain 4- and 4,5-disubstituted 7-[(2-hydroxyethoxy)methyl]pyrrolo[2,3-d]pyrimidines” (J Med Chem, 1988).

Tests used:
HFF = assay: Cytotoxicity against uninfected human foreskin fibroblast(HFF cells); format: functional, cell-based
Summary of the method: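 Uninfected HFF monolayers in the HCMV plaque assay. Drug-induced cytopathology was scored visually at 35- and 60-fold magnification, on a 0 to 4+ scale, on the day of staining for plaque enumeration. I50 was taken from linear regression of percent inhibition against log concentration.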

Human betaherpesvirus 5 [1] = assay: Inhibitory concentration against human cytomegalovirus (HCMV) in plaque reduction assay; format: functional, organism-based
Summary of the method: (§1)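 HFF monolayers were infected with the Towne strain of HCMV (plaque-purified isolate P0), about 50 PFU in a 0.2 mL inoculum. Compounds were dissolved in the overlay medium, with 100 μM the highest concentration tested. Plaques were counted. I50 was taken from linear regression of percent inhibition against log concentration. Acyclovir, ganciclovir and vidarabine served as positive controls.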

Human alphaherpesvirus 1 = assay: Inhibitory concentration against HSV-1 in plaque reduction assay
[2] = Cytotoxicity against uninfected monkey kidney cells (BSC-1); format: functional, cell-based; conditions: Cercopithecidae
Summary of the method: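 Uninfected BSC-1 (African green monkey kidney) monolayers, grown in MEM with Earle salts plus 10% FBS, in the HSV-1 plaque assay. Cytopathology was scored visually at 35- and 60-fold magnification, on a 0 to 4+ scale, on the day of staining for plaques. I50 was taken from regression of percent inhibition against log concentration.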

[3] = Inhibition against human neoplastic cell line(KB cells); format: functional, cell-based; conditions: read-out: I50
Summary of the method: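 KB cells (human epidermoid oral carcinoma) grown in MEM with Hanks salts plus 5% fetal bovine serum. Cytotoxicity read as inhibition of radioactive precursor incorporation into DNA, RNA and protein. I50 for each of the three came from linear regression of percent inhibition against log drug concentration, and the three I50s were averaged. Highest concentration tested 100 μM.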

[4] = Cytotoxicity against human neoplastic cell line(KB cells); format: functional, cell-based; conditions: read-out: I50
Summary of the method: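 KB cells (human epidermoid oral carcinoma) grown in MEM with Hanks salts plus 5% fetal bovine serum. Uptake of radioactive precursors into DNA, RNA and protein was measured. I50 values came from linear regression of percent inhibition against log concentration. The three I50 values (DNA, RNA, protein) were averaged. Positive controls were acyclovir, ganciclovir and vidarabine.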

Human betaherpesvirus 5 [5] = assay: Inhibitory concentration against human cytomegalovirus (HCMV) in plaque reduction assay at 100 uM concentration; format: functional, organism-based; conditions: read-out: I50; summary of the method: as §1

Compound	IC50 (HFF) [µM]	IC50 (Human betaherpesvirus 5 [1]) [µM]	IC50 (HFF; read-out: I50) [µM]	IC50 (Human betaherpesvirus 5 [1]; read-out: I50) [µM]	IC50 (Human alphaherpesvirus 1) [µM]	IC50 [2] [µM]	also measured
CN(C)c1ncnc2c1c(Br)cn2C1O[C@H](CO)[C@@H](O)[C@H]1O (some centres undefined)	10	16					
O=c1[nH]cnc2c1ccn2[C@@H]1O[C@H](CO)[C@@H](O)[C@H]1O [IMMUNICILLIN H]			10	3.5			
CCNc1ncnc2c1c(Br)cn2COCCO	> 100	> 100			> 320	> 320	
NNc1ncnc2c1ccn2C1O[C@H](CO)[C@@H](O)[C@H]1O (some centres undefined)			2	4			
C[Se]c1ncnc2c1ccn2C1O[C@H](CO)[C@@H](O)[C@H]1O (some centres undefined)	1.5	4					
OC[C@H]1OC(n2ccc3c(SC4C=CC=CC=C4)ncnc32)[C@H](O)[C@@H]1O (some centres undefined)	> 100	> 100					
OC[C@H]1O[C@@H](n2cc(I)c3c(Cl)ncnc32)[C@H](O)[C@@H]1O			13	31			
Nc1ncnc2c1c(Cl)cn2COCCO	> 100	16			77	> 100	IC50 [3]: 0.82 µM
Nc1nc2c(ncn2COC(CO)CO)c(=O)[nH]1 [GANCICLOVIR]	> 100	8.8			3	> 100	
OC[C@H]1OC(n2cc(Br)c3c(Cl)ncnc32)[C@H](O)[C@@H]1O (some centres undefined)			31	29			
CNc1ncnc2c1c(Cl)cn2COCCO	> 100	> 100			> 100	> 100	
Nc1ncnc2c1c(I)cn2[C@@H]1O[C@H](CO)[C@@H](O)[C@H]1O [IODOTUBERCIDIN]			2	0.4			IC50 [4]: 2.1 µM
CNc1ncnc2c1c(Br)cn2C1O[C@H](CO)[C@@H](O)[C@H]1O (some centres undefined)			> 100	> 100			
Nc1ncnc2c1c(I)cn2COCCO	100	24			100	> 100	IC50 [3]: 1.2 µM
OC[C@H]1O[C@@H](n2ccc3c(N4CCCCC4)ncnc32)[C@H](O)[C@@H]1O	> 100	> 100					
COc1ncnc2c1ccn2COCCO	> 100				> 100	> 100	IC50 (Human betaherpesvirus 5 [5]): > 100 µM
Nc1ncnc2c1c(Cl)cn2[C@@H]1O[C@H](CO)[C@@H](O)[C@H]1O			10	4.4			IC50 [4]: 6.5 µM
OC[C@H]1OC(n2cc(Br)c3cncnc32)[C@H](O)[C@@H]1O (some centres undefined)			31	23			

Compound	IC50 (HFF) [µM]	IC50 (Human betaherpesvirus 5 [1]) [µM]	IC50 (HFF; read-out: I50) [µM]	IC50 (Human betaherpesvirus 5 [1]; read-out: I50) [µM]	IC50 (Human alphaherpesvirus 1) [µM]	IC50 [2] [µM]	also measured
OC[C@H]1OC(n2ccc3cncnc32)[C@H](O)[C@@H]1O (some centres undefined)	2	0.4					
CN(C)c1ncnc2c1ccn2COCCO	> 100	> 100			> 100	> 100	
CNc1ncnc2c1ccn2[C@@H]1O[C@H](CO)[C@@H](O)[C@H]1O	> 100	37					
CNc1ncnc2c1ccn2COCCO	> 100	> 100			> 100	> 100	
CN(C)c1ncnc2c1ccn2[C@@H]1O[C@H](CO)[C@@H](O)[C@H]1O			2	1.2			
OCCOCn1cc(I)c2c(Cl)ncnc21	> 100	> 100			> 100	> 100	
CNc1ncnc2c1c(Br)cn2COCCO	> 100	> 100			> 100	> 100	
Nc1nc2c(ncn2COCCO)c(=O)[nH]1 [ACYCLOVIR]	> 100	63			2.6	> 100	
OCCOCn1cc(Br)c2c(Cl)ncnc21	> 100	> 100			> 100	> 100	
Nc1ncnc2c1ccn2[C@@H]1O[C@H](CO)[C@@H](O)[C@H]1O [TUBERCIDIN]	0.4	0.5					IC50 [4]: 0.6 µM
CSc1ncnc2c1c(Br)cn2[C@@H]1O[C@H](CO)[C@@H](O)[C@H]1O	> 100	> 100					
Nc1ncnc2c1c(Br)cn2COCCO	100	3.9			16	> 100	IC50 [4]: 100 µM
OCCOCn1cc(Cl)c2c(Cl)ncnc21	> 100	> 100			> 100	> 100	
OC[C@H]1O[C@@H](n2ccc3c(S)ncnc32)[C@H](O)[C@@H]1O	> 100	> 100					
OC[C@H]1OC(n2cc(Br)c3c(S)ncnc32)[C@H](O)[C@@H]1O (some centres undefined)	> 100	39					
CCNc1ncnc2c1c(Cl)cn2COCCO	> 100	> 100			> 100	> 100	
Nc1ncnc2c1c(Br)cn2[C@@H]1O[C@H](CO)[C@@H](O)[C@H]1O			4.5	0.5			IC50 [4]: 2.3 µM
COc1ncnc2c1ccn2[C@@H]1O[C@H](CO)[C@@H](O)[C@H]1O			46	10			
